Drawing on ChEMBL document CHEMBL1649159, “A redox basis for metronidazole resistance in Helicobacter pylori” (Antimicrob Agents Chemother, 2009), this text covers MIC, Activity and Km for 3 compounds.

The test system of series [1] is Helicobacter pylori. Put plainly: Antimicrobial activity against compound-resistant Helicobacter pylori 10593a/2 harboring rdxA C177stop mutant gene by Etest. In kind it is functional. In outline:
(§1)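 Metronidazole susceptibility by Etest, repeated in triplicate, on clinical matched-pair isolates collected after failed metronidazole treatment. Strains were grown at 37°C either microaerobically (5% CO2, 5% O2, 90% N2) or aerobically (5% CO2 in air). Isolates were called resistant above a threshold of 8 µg ml–1.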

The test system of series [2] is Helicobacter pylori. Put plainly: Prodrug activation in Helicobacter pylori CAS 015 J0 lysate assessed as compound reduction under argonized microaerobic condition per mg of protein. In outline:
(§2)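 Metronidazole reduction was measured in lysate suspensions with Mtr and NADH as substrates. Cells were grown at 37°C either aerobically (5% CO2 in air) or microaerobically (5% CO2, 5% O2, 90% N2). Lysate samples were either argon-treated to displace oxygen or left untreated. Rates were expressed per mg protein, with protein determined by the bicinchoninic acid method.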

For series [3], the system named is Helicobacter pylori. The experiment in a line: Antimicrobial activity against Helicobacter pylori HER 126 V1 by Etest. It is filed as functional. In outline: as §1
Series [4] has as its system Helicobacter pylori. The experiment in a line: Prodrug activation in Helicobacter pylori CAS 015 J0 lysate assessed as compound reduction under argonized aerobic condition per mg of protein. In outline:
as §2

Series [5] relates to Helicobacter pylori. Put plainly: Prodrug activation in Helicobacter pylori 10593/2 lysate assessed as compound reduction under argonized microaerobic condition per mg of protein. The procedure, abridged:
as §2

Series [6] concerns Helicobacter pylori. Put plainly: Prodrug activation in Helicobacter pylori HER 126 V1 lysate assessed as compound reduction under oxygenated microaerobic condition per mg of protein. To be noted: in vivo. The procedure, abridged: as §2
For series [7], the system named is Helicobacter pylori. The experiment in a line: Prodrug activation in compound-resistant Helicobacter pylori CAS 015 J56 lysate harboring rdxA L132stop and frxA L39stop mutant genes assessed as compound reduction under oxygenated aerobic condition per mg of protein. In outline:
(§3)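 Lysates of H. pylori strains grown at 37°C, either aerobically (5% CO2 in air) or microaerobically (5% CO2, 5% O2, 90% N2), with Mtr and NADH as substrates for reduction activity. Some lysate samples were argon-treated to displace oxygen. Protein content was measured by bicinchoninic acid microtiter assay.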

The subject of series [8] is Helicobacter pylori. The experiment in a line: Antimicrobial activity against compound-resistant Helicobacter pylori HER 126 V4 by Etest. It is filed as functional. In outline:
as §1

The test system of series [9] is Helicobacter pylori. Put plainly: Antimicrobial activity against compound-resistant Helicobacter pylori RIG 117 J56 harboring rdxA R16C and frxA A40stop mutant genes by Etest. In kind it is functional. The procedure, abridged:
as §1

Series [10] deals with Helicobacter pylori. The experiment in a line: Prodrug activation in compound-resistant Helicobacter pylori CAS 015 J56 lysate harboring rdxA L132stop and frxA L39stop mutant genes assessed as compound reduction under oxygenated microaerobic condition per mg of protein. The procedure, abridged:
as §3

In series [11] the test system is Helicobacter pylori. The experiment in a line: Prodrug activation in compound-resistant Helicobacter pylori 10593a/2 lysate harboring rdxA C177stop mutant gene assessed as compound reduction under argonized microaerobic condition per mg of protein. In outline:
as §3

For series [12], the system named is Helicobacter pylori. The experiment in a line: Prodrug activation in Helicobacter pylori HER 126 V1 lysate assessed as compound reduction under argonized microaerobic condition per mg of protein. The procedure, abridged: as §3
The subject of series [13] is Helicobacter pylori. Put plainly: Prodrug activation in Helicobacter pylori RIG 117 J0 lysate assessed as compound reduction under argonized microaerobic condition per mg of protein. In outline: as §2
Series [14] relates to Helicobacter pylori. Put plainly: Prodrug activation in compound-resistant Helicobacter pylori 10593a/2 lysate harboring rdxA C177stop mutant gene assessed as compound reduction under oxygenated aerobic condition per mg of protein. In outline: as §3
Series [15] relates to Helicobacter pylori. Put plainly: Prodrug activation in Helicobacter pylori CAS 015 J0 lysate assessed as compound reduction under oxygenated aerobic condition per mg of protein. The procedure, abridged:
as §3

In series [16] the test system is Helicobacter pylori. The experiment in a line: Antimicrobial activity against Helicobacter pylori CAS 015 J0 by Etest. It is filed as functional. The procedure, abridged:
(§4)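 Etest MIC determination, repeated in triplicate. Strains were grown at 37°C, either aerobically (5% CO2 in air) or microaerobically (5% CO2, 5% O2, 90% N2). Strains were classed as susceptible or resistant using a resistance threshold of 8 µg ml–1, following clinical practice.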

The subject of series [17] is Helicobacter pylori. Put plainly: Prodrug activation in Helicobacter pylori RIG 117 J0 lysate assessed as compound reduction under oxygenated aerobic condition per mg of protein. As to conditions: in vivo. The procedure, abridged:
as §2

The subject of series [18] is Helicobacter pylori. The experiment in a line: Prodrug activation in Helicobacter pylori RIG 117 J0 lysate assessed as compound reduction under argonized aerobic condition per mg of protein. To be noted: in vivo. The procedure, abridged: as §2
Series [19] concerns Helicobacter pylori. Put plainly: Prodrug activation in Helicobacter pylori 10593/2 lysate assessed as compound reduction under oxygenated microaerobic condition per mg of protein. The procedure, abridged:
as §3

Series [20] concerns Helicobacter pylori. The experiment in a line: Prodrug activation in Helicobacter pylori HER 126 V1 lysate assessed as compound reduction under oxygenated aerobic condition per mg of protein. To be noted: in vivo. The procedure, abridged:
as §2

Series [21] relates to Helicobacter pylori. The experiment in a line: Antimicrobial activity against Helicobacter pylori 10593/2 by Etest. In kind it is functional. In outline: as §1
For series [22], the system named is Helicobacter pylori. The experiment in a line: Antimicrobial activity against Helicobacter pylori RIG 117 J0 by Etest. In kind it is functional. In outline: as §4
The subject of series [23] is Helicobacter pylori. The experiment in a line: Prodrug activation in Helicobacter pylori 10593a/2 lysate harboring rdxA C177stop mutant gene assessed as compound reduction under oxygenated microaerobic condition per mg of protein. In outline:
as §3

For series [24], the system named is Helicobacter pylori. The experiment in a line: Prodrug activation in Helicobacter pylori RIG 117 J0 lysate assessed as compound reduction under oxygenated microaerobic condition per mg of protein. In outline:
as §3

Series [25] has as its system Helicobacter pylori. The experiment in a line: Prodrug activation in Helicobacter pylori HER 126 V1 lysate assessed as compound reduction under argonized aerobic condition per mg of protein. The procedure, abridged:
as §2

For series [26], the system named is Helicobacter pylori. The experiment in a line: Prodrug activation in compound-resistant Helicobacter pylori HER 126 V4 lysate assessed as compound reduction under argonized microaerobic condition per mg of protein. In outline:
as §3

In series [27] the test system is Helicobacter pylori. The experiment in a line: Prodrug activation in Helicobacter pylori 10593/2 lysate assessed as compound reduction under oxygenated aerobic condition per mg of protein. In outline: as §3
The subject of series [28] is Helicobacter pylori. Put plainly: Antimicrobial activity against compound-resistant Helicobacter pylori CAS 015 J56 harboring rdxA L132stop and frxA L39stop mutant genes by Etest. In kind it is functional. The procedure, abridged:
as §1

Series [29] has as its system Helicobacter pylori. Put plainly: Prodrug activation in compound-resistant Helicobacter pylori RIG 117 J56 lysate harboring rdxA R16C and frxA A40stop mutant genes assessed as compound reduction under oxygenated microaerobic condition per mg of protein. In kind it is organism-based. As to conditions: in vivo. The procedure, abridged:
as §3

Series [30] has as its system Helicobacter pylori. Put plainly: Prodrug activation in compound-resistant Helicobacter pylori HER 126 V4 lysate assessed as compound reduction under oxygenated microaerobic condition per mg of protein. To be noted: in vivo. In outline: as §3
In series [31] the test system is Helicobacter pylori. The experiment in a line: Prodrug activation in Helicobacter pylori 10593/2 lysate assessed as compound reduction under argonized aerobic condition per mg of protein. The procedure, abridged: as §2
Series [32] concerns Helicobacter pylori. The experiment in a line: Prodrug activation in Helicobacter pylori CAS 015 J0 lysate assessed as compound reduction under oxygenated microaerobic condition per mg of protein. The procedure, abridged:
as §3

The nature of series [33]: Drug activation in metronidazole-resistant Helicobacter pylori RIG 117 J56 lysate.
Series [34] can be described thus: Drug activation in metronidazole-susceptible Helicobacter pylori 10593/2 lysate.
Series [35] can be described thus: Drug activation in metronidazole-susceptible Helicobacter pylori HER 126 V1 lysate.
Series [36] in a line: Drug activation in metronidazole-susceptible Helicobacter pylori RIG 117 J0 lysate.
The nature of series [37]: Drug activation in metronidazole-resistant Helicobacter pylori 10593a/2 lysate.
Series [38] in a line: Drug activation in metronidazole-resistant Helicobacter pylori CAS 015 J56 lysate harboring rdxA L132stop and frxA L39stop mutant genes. It is filed as organism-based.
Series [39] can be described thus: Drug activation in metronidazole-resistant Helicobacter pylori HER 126 V4 lysate.
Series [40] can be described thus: Drug activation in metronidazole-susceptible Helicobacter pylori CAS 015 J0 lysate.

In brackets after ≈: the same amount, converted by molar mass.

For `Cc1ncc([N+](=O)[O-])n1CCO` [METRONIDAZOLE], the MIC worked out at 64 µg/mL (≈ 374 µM) against Helicobacter pylori [1]; 2 µg/mL (≈ 11.7 µM) against Helicobacter pylori [3]; 64 µg/mL (≈ 374 µM) against Helicobacter pylori [8]; 32 µg/mL (≈ 187 µM) in the series on Helicobacter pylori [9]; 4 µg/mL (≈ 23.4 µM) in the series with Helicobacter pylori [16]; 2 µg/mL (≈ 11.7 µM) with Helicobacter pylori [21]. Also, the MIC was found to be 4 µg/mL (≈ 23.4 µM) in the series with Helicobacter pylori [22] and 32 µg/mL (≈ 187 µM) in the series with Helicobacter pylori [28]. Besides, the Activity in the series on Helicobacter pylori [2] was 29 nmol/min; with Helicobacter pylori [4], 31 nmol/min; with Helicobacter pylori [5], 32 nmol/min; in the series with Helicobacter pylori [6], 18 nmol/min; in the series on Helicobacter pylori [7], 13 nmol/min; in the series with Helicobacter pylori [10] it was 9 nmol/min. Moreover, the Activity in the series on Helicobacter pylori [11] was 13 nmol/min; in the series with Helicobacter pylori [12] it was 20 nmol/min; with Helicobacter pylori [13], 32 nmol/min; with Helicobacter pylori [14], 10 nmol/min; with Helicobacter pylori [15], 18 nmol/min; in the series with Helicobacter pylori [17], 27 nmol/min. Also, the Activity is 33 nmol/min in the series on Helicobacter pylori [18]; 14 nmol/min with Helicobacter pylori [19]; 22 nmol/min with Helicobacter pylori [20]; 9 nmol/min with Helicobacter pylori [23]; 19 nmol/min in the series on Helicobacter pylori [24]; 25 nmol/min in the series with Helicobacter pylori [25]. In addition, the Activity in the series on Helicobacter pylori [26] is reported as 11 nmol/min; in the series on Helicobacter pylori [27] it was 16 nmol/min; in the series with Helicobacter pylori [29], 13 nmol/min; in the series on Helicobacter pylori [30] it was 10 nmol/min; with Helicobacter pylori [31] it was 36 nmol/min; in the series on Helicobacter pylori [32] it was 15 nmol/min.

For the compound `NC(=O)N/N=C/c1ccc([N+](=O)[O-])o1` [NITROFURAZONE], the Km was 8.5 µM in series [33]; 2.8 µM in [34]; 13.1 µM in series [35]; 8.1 µM in [36]; 6 µM in [37]; 3.3 µM in [38]. Besides, the figures for the Michaelis-Menten constant (Km) in [39] and in [40] were 6.8 µM and 8.8 µM, respectively.

Take `Cc1cc2nc3c(=O)[nH]c(=O)nc-3n(C[C@H](O)[C@H](O)[C@H](O)COP(=O)(O)OP(=O)(O)OC[C@H]3O[C@@H](n4cnc5c(N)ncnc54)[C@H](O)[C@@H]3O)c2cc1C` [FLAVIN ADENIN DINUCLEOTIDE]: the Km in [33] stood at 11 µM; in series [34] it was 2.1 µM; in [35], 6 µM; in [36], 95 µM; in series [37] it was 5 µM; in series [38], 24 µM. Moreover, the Km was 17 µM in [39] and 2.4 µM in series [40].

Broadly, the MIC is the smallest concentration in the dilution series that meets the test's criterion for growth inhibition. The term Km denotes the concentration of substrate that gives half-maximal velocity.
